Results: ChEMBL document CHEMBL4706643 (J Med Chem, 2021)
Entries after “also recorded” stand apart in the source; their conditions may differ. Calls of active or inactive are those of the source. The rule behind the calls is not given here.

What was measured:
[1] = system: HepG2; test: Cytotoxicity against human HepG2 cells at 100 uM; assay type: cell-based; conditions: hepg2, 100 µM
[2] = Intrinsic clearance in human liver microsomes at 1 uM preincubated for 5 mins followed by NADPH addition and measured upto 60 mins by LC-MS analysis; assay type: ADME, Microsome; conditions: read-out: CLH
How it was run: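 Human or mouse liver microsomes, final 1 mg/mL in 0.05 M phosphate buffer pH 7.4; compound final 1 μM, preincubated 37 °C 5 min, started with 1 mM NADPH; sampled at 0, 5, 15, 30, 60 min, methanol quench, −20 °C 1 h, centrifuged, supernatant by LC–MS.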

[3] = target: T1, Hepatic sodium/bile acid cotransporter (Homo sapiens, UniProt Q14973); test: Inhibition of human NTCP expressed in human HepG2 cells assessed as decrease in NTCP surface expression at 2 uM incubated for 2 hrs by DAPI staining based analysis; assay type: cell-based; conditions: hepg2, 2 h, 2 h
T1 sequence (Q14973 whole entry): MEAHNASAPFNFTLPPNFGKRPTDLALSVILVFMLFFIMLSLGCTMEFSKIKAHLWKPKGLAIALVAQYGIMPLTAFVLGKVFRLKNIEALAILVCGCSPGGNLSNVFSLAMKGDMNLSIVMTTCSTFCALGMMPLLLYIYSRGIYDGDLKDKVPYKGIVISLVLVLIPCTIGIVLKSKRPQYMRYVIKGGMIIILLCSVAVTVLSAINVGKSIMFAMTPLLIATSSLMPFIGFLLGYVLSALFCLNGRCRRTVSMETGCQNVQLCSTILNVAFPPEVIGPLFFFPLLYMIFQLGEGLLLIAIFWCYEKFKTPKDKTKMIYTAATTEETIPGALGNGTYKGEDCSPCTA
How it was run: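 HepG2-NTCP cells treated 2 h with DMSO, compound or TLCA at 2 μM, then immunostained for NTCP to assess cell-surface distribution.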

[4] = system: Hepatitis delta virus; test: Antiviral activity […] infected in C57B/L transgenic mouse harbouring human NTCP assessed as decrease in viral RNA levels in liver at 40 mg/kg, ip administered as single dose followed by HDV challenge at day 2 and measured at day 8 post infection by qPCR analysis; assay type: functional, organism-based; conditions: time 8.0 day
How it was run: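 Neonatal hNTCP-transgenic C57B/L mice received 40 mg/kg i.p. before HDV inoculation, either once or on two consecutive days (n = 4 per group; vehicle group n = 5). HDV was given at 5 × 10⁹ Geq i.p. on day 9 after birth, and mice were sacrificed on day 15. Liver RNA was assayed by RT-qPCR on cDNA from 20 ng RNA, with NTCP mRNA also measured. Group medians are shown.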

[5] = system: Hepatitis delta virus; test: Antiviral activity against HDV infected in NTCP-edited FVB mouse assessed as decrease in viral RNA levels in liver at 30 mg/kg, po administered for 8 days via gavage followed by HDV challenge at day 2 and measured at day 8 post infection by qPCR analysis; conditions: time 8.0 day
[6] = target: T1, Hepatic sodium/bile acid cotransporter; test: Inhibition of human NTCP-mediated [3H]-TCA uptake expressed in human HepG2 cells incubated for 2 hrs followed by substrate addition and measured for 10 mins by microbeta liquid scintillation counter analysis; assay type: cell-based
How it was run: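 HepG2 cells expressing NTCP (human, mouse, monkey or tree shrew) seeded 4–6 h, PMM 20–24 h; compound 2 h, then Na+ Ringer's buffer with 2 μM 3H-TCA, 37 °C 10 min; PBS washes, lysis in 1% Triton X-100, scintillation counting. Single-concentration lines at 2 μM.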

[7] = Half life in C57BL/6 mouse at 10 mg/kg, po; assay type: ADME, organism-based; conditions: in vivo
How it was run: (§1)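 Male C57BL/6 mice (n = 3), single dose IV 5 mg/kg, IP 10 mg/kg or PO 10 mg/kg in DMSO:cremophor:0.9% NaCl 5:5:90; plasma parameters reported as means.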

[8] = AUC (0 to infinity) in C57BL/6 mouse at 10 mg/kg, po; assay type: ADME, organism-based; design: route oral, time infinity, dose 10 mg/kg; conditions: in vivo
How it was run: (§2)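 Male C57BL/6 mice, n = 3, dosed IV at 5 mg/kg, IP at 10 mg/kg or by oral gavage (PO) at 10 mg/kg. All doses formulated in DMSO:cremophor:0.9% NaCl = 5:5:90. AUC from time zero to infinity (h*ng/mL) was derived from plasma drug levels and is reported as the mean of the males.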

[9] = Cmax in C57BL/6 mouse at 10 mg/kg, po; assay type: ADME, organism-based; design: route oral, dose 10 mg/kg; conditions: in vivo; how it was run: as §1
[10] = target: T2, Ileal sodium/bile acid cotransporter (Homo sapiens, UniProt Q12908); test: Inhibition of human ASBT
T2 sequence (Q12908 whole entry): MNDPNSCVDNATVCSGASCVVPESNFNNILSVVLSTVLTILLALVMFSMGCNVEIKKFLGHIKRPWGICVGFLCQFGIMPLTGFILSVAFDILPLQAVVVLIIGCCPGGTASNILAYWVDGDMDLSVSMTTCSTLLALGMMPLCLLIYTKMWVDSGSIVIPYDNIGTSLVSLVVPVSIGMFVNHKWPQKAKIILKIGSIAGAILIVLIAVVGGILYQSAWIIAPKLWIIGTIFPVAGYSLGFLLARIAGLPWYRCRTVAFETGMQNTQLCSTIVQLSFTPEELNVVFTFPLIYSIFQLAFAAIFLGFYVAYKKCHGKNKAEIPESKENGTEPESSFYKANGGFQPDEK

[11] = AUC (0 to infinity) in C57BL/6 mouse at 5 mg/kg, iv; assay type: ADME, organism-based; design: time infinity, route intravenous, dose 5 mg/kg; conditions: in vivo; how it was run: as §2
[12] = system: Hepatitis B virus; test: Antiviral activity against HBV genotype B infected in human HepG2-NTCP cells assessed as reduction in HBeAg secretion at 2 uM cells inoculated with virus for 4 hrs at room temperature and 37 degree C for 24 hrs followed inoculum changed with PMM medium for every 2 days until day 5 post infection by ELISA; assay type: functional, organism-based; conditions: time 28.0 hrs
How it was run: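 HepG2-NTCP cells seeded 4–6 h, then primary maintenance medium 20–24 h; virus inoculum plus compound dilutions 4 h at room temperature, then 37 °C 24 h; medium changed every 2 days to PMM with 2% FBS until day 5 post infection. Secreted HBeAg measured by ELISA; IC50 by nonlinear regression from six or more points, three repeats.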

CC[C@@H]1NC(=O)[C@H]([C@@H]2O[C@@H](Sc3cccc(OCc4ccccc4)c3)C[C@H]2C)N(C)C(=O)[C@H](C(C)C)N(C)C(=O)[C@H](CC(C)C)N(C)C(=O)[C@H](CC(C)C)N(C)C(=O)[C@@H](C)NC(=O)[C@H](C)NC(=O)[C@H](CC(C)C)N(C)C(=O)[C@H](C(C)C)NC(=O)[C@H](CC(C)C)N(C)C(=O)CN(C)C1=O
Activity [1]: Non-Toxic
microsomal CLint at 1 µM [2]: 8 µL/min/mg
inhibition (INH) [3]: Active; also recorded: Not Active
Activity [4]: Active
Activity [5]: Active
IC50 [6]: 66 nM
half-life [7]: 5.65 h
AUC(0-inf) [8]: 14500 ng·h/mL
Cmax [9]: 2290 ng/mL
inhibition (INH) [10]: Not Active
AUC(0-inf) [11]: 39700 ng·h/mL
Activity [12]: Active
